Measured values: ChEMBL document CHEMBL2016511, “Development of clickable active site-directed photoaffinity probes for γ-secretase” (Bioorg Med Chem Lett, 2012)
Active and inactive are the calls of the source. No cut-off for these calls is given here.

Legend:
[1] = Inhibition of gamma-secretase in CHO-APP cells assessed as amyloid beta-42 production using APP as substrate; assay type: cell-based; conditions: Cricetulus griseus
[2] = molecular target: Presenilin-1 (Homo sapiens) (UniProt P49768); assay: Binding affinity to PS1 N-terminal fragment in human HeLa cell membrane at 20 nM after 1 hr by photo-affinity based Western blot analysis; assay type: cell membranes
Method in brief: (§1)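 HeLa membranes (800 μg in 1.2 mL PBS) incubated 1 h at 37 °C with probe at 20 nM, with or without 1 μM competitor GSI. Photoirradiated at ~350 nm for 30 min at 4 °C, then pelleted. Click with biotin-azide (0.1 mM), TCEP 1.0 mM, CuSO4 1.0 mM, TBTA 0.1 mM, 1 h at room temperature. Solubilized in RIPA, streptavidin pull-down, SDS-PAGE, Western blot with PS1-NTF, PS1-CTF or SPP antibodies.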

[3] = molecular target: Presenilin-1 (Homo sapiens) (UniProt P49768); assay: Binding affinity to PS1 N-terminal fragment in human HeLa cell membrane at 20 nM after 1 hr by photo-affinity-based Western blot analysis in presence of GSI L458; assay type: cell membranes; method in brief: as §1
[4] = molecular target: Presenilin-1 (Homo sapiens) (UniProt P49768); assay: Binding affinity to PS1 N-terminal fragment in human HeLa cell membrane at 20 nM by photo-affinity in-gel fluorescence method; assay type: cell membranes
Method in brief: (§2)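 HeLa membranes photolabeled with probe at 20 nM, with or without 1 μM competitor GSI L458, then ~350 nm irradiation. Click reaction with TAMRA-azide, then acetone precipitation to remove excess reagent. Resolubilized in loading buffer, separated by SDS-PAGE, and scanned for in-gel fluorescence of PS1-NTF and PS1-CTF bands. Coomassie staining confirmed equal loading.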

[5] = molecular target: Presenilin-1 (Homo sapiens) (UniProt P49768); assay: Binding affinity to PS1 N-terminal fragment in human HeLa cell membrane at 20 nM by photo-affinity in-gel fluorescence method in presence of GSI L458; assay type: cell membranes; method in brief: as §2
[6] = molecular target: Presenilin-1 (Homo sapiens) (UniProt P49768); assay: Binding affinity to PS1 Carboxy-terminal fragment in human HeLa cell membrane at 20 nM after 1 hr by photo-affinity based Western blot analysis; assay type: cell membranes; method in brief: as §1
HeLa = assay: Binding affinity to SPP in human HeLa cell membrane at 20 nM after 1 hr by photo-affinity based Western blot analysis; assay type: cell membranes; method in brief: as §1
[7] = molecular target: Presenilin-1 (Homo sapiens) (UniProt P49768); assay: Binding affinity to PS1 Carboxy-terminal fragment in human HeLa cell membrane at 20 nM by photo-affinity in-gel fluorescence method; assay type: cell membranes; method in brief: as §2
[8] = molecular target: Presenilin-1 (Homo sapiens) (UniProt P49768); assay: Binding affinity to PS1 Carboxy-terminal fragment in human HeLa cell membrane at 20 nM by photo-affinity in-gel fluorescence method in presence of GSI L458; assay type: cell membranes; method in brief: as §2

Row | Compound | IC50 [1] | Activity [2] | Activity [3] | Activity [4] | Activity [5] | Activity [6] | Activity [7] | Activity [8] | Activity (HeLa)
1 | C#CCCCCNC(=O)[C@H](Cc1ccccc1)NC(=O)[C@H](CC(C)C)NC(=O)[C@H](Cc1ccccc1)C[C@@H](O)[C@H](Cc1ccccc1)NC(=O)c1ccc(C(=O)c2ccccc2)cc1 | 1000 nM | Active | inactive | Active | inactive | inactive | inactive | inactive | inactive
2 | CC(C)C[C@H](NC(=O)[C@H](Cc1ccccc1)C[C@@H](O)[C@H](Cc1ccccc1)NC(=O)OC(C)(C)C)C(=O)N[C@@H](Cc1ccccc1)C(N)=O | 36 nM | – | – | – | – | – | – | – | –
3 | CC(C)C[C@H](NC(=O)[C@H](Cc1ccccc1)C[C@@H](O)[C@H](Cc1ccccc1)NC(=O)c1ccc(C(=O)c2ccccc2)cc1)C(=O)N[C@@H](Cc1ccccc1)C(=O)NCCCCCNC(=O)CCCC[C@@H]1SC[C@@H]2NC(=O)N[C@@H]21 | 817 nM | Active | inactive | – | – | – | – | – | –

The remaining molecules from weak to strong by IC50 [1], led by results:

Row | IC50 [1] | Activity [2] | Activity [3] | Activity [4] | Activity [5] | Activity [6] | Activity [7] | Activity [8] | Compound | Activity (HeLa)
4 | 30 nM | – | – | – | – | – | – | – | CC(C)C[C@H](NC(=O)[C@H](Cc1ccccc1)C[C@@H](O)[C@H](Cc1ccccc1)NC(=O)OC(C)(C)C)C(=O)N[C@@H](Cc1ccc(C(=O)c2ccccc2)cc1)C(=O)NCCCCCNC(=O)CCCC[C@@H]1SC[C@@H]2NC(=O)N[C@@H]21 | –
5 | 4 nM | inactive | – | inactive | inactive | Active | Active | inactive | C#CCCCCNC(=O)[C@H](Cc1ccc(C(=O)c2ccccc2)cc1)NC(=O)[C@H](CC(C)C)NC(=O)[C@H](Cc1ccccc1)C[C@@H](O)[C@H](Cc1ccccc1)NC(=O)OC(C)(C)C | Active
